Measurements collected from several papers.
Each line is one published result; the experiments were not run side by side.
SIRT6: NAD-dependent protein deacylase sirtuin-6 (SIRT6, Homo sapiens, UniProt Q8N6T7)
HTR7: 5-hydroxytryptamine receptor 7 (HTR7, Homo sapiens, UniProt P34969)
Adra1a: Alpha-1A adrenergic receptor (Adra1a, Rattus norvegicus, UniProt P43140)
CTSB: Cathepsin B (CTSB, Homo sapiens, UniProt P07858)
SCN5A: Sodium channel protein type 5 subunit alpha (SCN5A, Homo sapiens, UniProt Q14524)
Plasmepsin II: Plasmepsin II (Plasmodium falciparum, UniProt P46925)
PDK4: [Pyruvate dehydrogenase (acetyl-transferring)] kinase isozyme 4, mitochondrial (PDK4, Homo sapiens, UniProt Q16654)

NC(=O)c1ccc(C(=O)NOCc2ccc(Sc3cc(Cl)cc(Cl)c3)c(C(F)(F)F)c2)cc1 — inhibition (SIRT6; enzyme activity, inhibitor, fluorescence; 100 µM): 100%
CNC(=O)c1cc2c(Oc3ccc(NC(=O)C4(C(=O)Nc5ccc(F)cc5)CC4)cc3)ccnc2cc1OC — inhibition (Angiopoietin-1 receptor (TEK, Homo sapiens, UniProt Q02763, R849W); enzyme activity, inhibitor, radiometric; 1 µM): 99%
NC(=O)c1ccc(C(=O)NOCc2ccc(Sc3ccccc3Cl)c(C(F)(F)F)c2)cc1 — inhibition (SIRT6; enzyme activity, inhibitor, fluorescence; 100 µM): 99.1%
O=C(c1ccc(Cl)cc1)N(Cc1ccccc1)C1CCCCC1 — inhibition (HTR7; ligand displacement, radioligand; 10 µM): 19.2%
CCN(Cc1ccccc1C(F)(F)F)C(=O)C1CCN(S(=O)(=O)c2ccc3[nH]ncc3c2)CC1 — inhibition (Adra1a; ligand displacement, radioligand; 10 µM): 12%
Cc1ccc(CNC(=O)[C@H](CCc2ccccc2)NC(=O)[C@H](CCc2ccccc2)NC(=O)[C@H](CCc2ccccc2)NC(=O)c2cnc(C)cn2)cc1 — inhibition (CTSB; enzyme activity, inhibitor; 100 µM): -15%
C/C(=C\C(=O)OCCCCCCCCC(=O)O)C[C@@H]1OC[C@H](C[C@@H]2O[C@H]2[C@@H](C)[C@H](C)O)[C@@H](O)[C@H]1O — inhibition (C-C chemokine receptor type 5 (CCR5, Homo sapiens, UniProt P51681); calcium signal, antagonist; U87/CD4/CCR5; 100 µM): 96%
COc1cccc(Sc2ccc(CONC(=O)c3ccc(C(N)=O)cc3)cc2C(F)(F)F)c1 — inhibition (SIRT6; enzyme activity, inhibitor, fluorescence; 100 µM): 100%
O=c1c2ccccc2c(Cc2ccc(Cl)cc2)nn1C1CCCNCC1 (stereo not shown) — inhibition (SCN5A; ion current, inhibitor, patch clamp; CHO; 10 µM): 62%
NC(=S)c1ccc(C(=O)NOCc2ccc(C(F)(F)F)cc2)cc1 — inhibition (SIRT6; enzyme activity, inhibitor, fluorescence; 100 µM): 89.2%
CSSc1ccccc1C(=O)O — inhibition (CTSB; enzyme activity, inhibitor, fluorescence; 20 µM): 100%
Cc1cnc(C(=O)NCCNC(=O)Cn2[nH]c(=O)c3ccccc3c2=O)cn1 — inhibition (Poly [ADP-ribose] polymerase 2 (PARP2, Homo sapiens, UniProt Q9UGN5); enzyme activity, inhibitor; 0.5 µM): ~50%
CC1=NN(c2ccccc2)CC1 — inhibition (NADPH oxidase 4 (NOX4, Homo sapiens, UniProt Q9NPH5); enzyme activity, inhibitor, fluorescence; 100 µM, cell membranes): > 40%
O=[N+]([O-])c1ccc(N2CCC(NCCC(O)c3ccc(F)c4ccccc34)CC2)c(C(F)(F)F)c1 (stereo not shown) — inhibition (Plasmepsin II; enzyme activity, inhibitor; 5 µM): 9%
CCCCCCOc1c(OC)cc2c3c1-c1cc4c(cc1CC3N(C)CC2c1ccccc1)OCO4 (stereo not shown) — inhibition (HTR7; ligand displacement, radioligand; 10 µM): -14.6%
COC(=O)c1ccc(C(=O)NOCc2ccccc2)cc1 — inhibition (SIRT6; enzyme activity, inhibitor, fluorescence; 100 µM): 52.2%
CCCNc1nc2ccccc2n1Cc1ccc(Cl)cc1 — inhibition (5-hydroxytryptamine receptor 6 (HTR6, Homo sapiens, UniProt P50406); ligand displacement; 10 µM): 36.6%
N=c1n(CCN2CCCCC2)c2ccccc2n1CC(O)c1cccc(Br)c1 (stereo not shown) — inhibition (SCN5A; ion current, inhibitor, patch clamp; CHO; 10 µM): 66%
CC/C(=N\NC(=O)NCc1cccc(O)c1)c1ccc(O)c(C)c1O — inhibition (PDK4; enzyme activity, inhibitor; 0.1 µM): -2.1%
O=[N+]([O-])c1ccc(N2CCCN(CCC(O)c3csc4ccc(F)cc34)CC2)c(C(F)(F)F)c1 (stereo not shown) — inhibition (Plasmepsin II; enzyme activity, inhibitor; 5 µM): 8%
NC(=O)c1ccc(C(=O)NOCc2cccc3ccccc23)cc1 — inhibition (SIRT6; enzyme activity, inhibitor, fluorescence; 100 µM): 92.2%
CN(Cc1ccc(NC(=O)C2=Cc3cc(-c4ccc(OCCCO)cc4)ccc3CCC2)cc1)C1CCOCC1 — inhibition (C-C chemokine receptor type 2 (CCR2, Homo sapiens, UniProt P41597); ligand displacement, radioligand; 1 µM, cell membranes): 51%
CN1CC(Oc2cnc(C#N)cc2-c2ccn3nc(NC(=O)C4CC4)cc3c2)C1 — inhibition (PDK4; enzyme activity, inhibitor; 1 µM): 2%
O=C(NC1CCC1)[C@H](Cc1c[nH]c2ccccc12)NC(=O)[C@H](CCCCNC(=S)NCCc1nnn[nH]1)NS(=O)(=O)c1cccc(F)c1 — inhibition (SIRT6; enzyme activity, inhibitor; 10 µM): 6%
Cc1ccc(Sc2ccc(CONC(=O)c3ccc(C(N)=O)cc3)cc2C(F)(F)F)cc1 — inhibition (SIRT6; enzyme activity, inhibitor, fluorescence; 100 µM): 98.6%
CN(C)C1CCN(CC#Cc2nn(C3CCCC3)c3nc(NCc4ccccc4)ncc23)C1 (stereo not shown) — inhibition (Serine/threonine-protein kinase pim-1 (PIM1, Homo sapiens, UniProt P11309); enzyme activity, inhibitor, FRET; 10 µM): 2%
Cc1cccc(CONC(=O)c2ccc(C(N)=O)cc2)c1 — inhibition (SIRT6; enzyme activity, inhibitor, fluorescence; 100 µM): 84%
O=[N+]([O-])c1ccc(N2CCN(CCC(O)c3ccc(F)cc3)CC2)c(C(F)(F)F)c1 (stereo not shown) — inhibition (Plasmepsin II; enzyme activity, inhibitor; 5 µM): 0%
O=C(c1ccc(F)cc1)N(Cc1ccccc1)C1CCCCC1 — inhibition (Adra1a; cell-free assay; 10 µM): -1%
Ic1cccc2cnccc12 — inhibition (Adra1a; ligand displacement, radioligand; 10 µM): 9%
O=C(Nc1ccc(S(=O)(=O)N2CCC(Cl)CC2)cc1)c1ccc([N+](=O)[O-])o1 — inhibition (Adra1a; ligand displacement, radioligand; 10 µM): 19%
